≈ marks a conversion by molar mass, not a printed value.
Experiments:
E. coli (ATCC 25922) = assay: microbe, parasite or virus in culture; type: cell-based; conditions: for MIC, Gram-negative, E. coli: ATCC 25922, 18 h
[1] = tested on: P. aeruginosa (ATCC 27853); assay: microbe, parasite or virus in culture; type: cell-based, Pseudomonas aeruginosa; conditions: for MIC, Gram-negative, P. aeruginosa: ATCC 27853, 18 h
[2] = tested on: methicillin-resistant S. aureus (MRSA) (ATCC 33591); assay: microbe, parasite or virus in culture; type: cell-based, Staphylococcus aureus; conditions: for MIC, Gram-positive, MRSA: ATCC 33591, 18 h
[3] = tested on: methicillin-resistant S. epidermidis (MRSE) (RP62A); assay: microbe, parasite or virus in culture; type: cell-based, Staphylococcus epidermidis; conditions: for MIC, Gram-positive, MRSE: methicillin-resistant (RP62A, 18 h)
E. coli [4] = assay: Fluorescence microscopy; type: cell-based; conditions: 12 μg mL^−1, 2 h, 37 °C
In short: (§1)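 Mid-log cultures grown at 37 °C, diluted to 1 × 10^6 CFU mL−1, exposed to test compound for 2 h at 37 °C alongside untreated controls. Cells pelleted at 3000 rpm for 15 min at 4 °C and PBS-washed. Stained with DAPI (10 μg mL−1) for 15 min on ice in the dark, washed twice, then stained the same way with PI (5 μg mL−1). Imaged under oil immersion.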

E. coli [5] = type: cell-based; conditions: 48 h, 0.188 μg mL^−1
[6] = HPLC retention time as estimate of amphiphilicity; type: physicochemical; conditions: HPLC data of Table S2 in ESI, which is not in the material
E. coli [7] = assay: Time-kill assay; type: cell-based; conditions: 2 × MIC; 1 × 10^6 CFU mL^−1; repeated three times
In short: (§2)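 Bacteria grown overnight in TSB at 37 °C to mid-log phase and diluted to 1 × 10^6 CFU mL−1. Incubated with test compound at several concentrations, with suspensions plated on agar at set time points. Plates incubated 20 h at 37 °C before colony counting. Assay repeated three times.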

MRSA [8] = assay: Time-kill assay; type: cell-based, Staphylococcus aureus; conditions: 1 × 10^6 CFU mL^−1, repeated three times
In short: as §2

MRSA [9] = type: cell-based, Staphylococcus aureus; conditions: 48 h, 0.094 μg mL^−1
E. coli [10] = assay: Outer membrane permeability assay; type: cell-based; conditions: 1 × MIC; 37 °C, 1 h; percent uptake relative to 16 mM melittin
MRSA [11] = assay: Transmission electron microscopy; type: cell-based, Staphylococcus aureus; conditions: 12 μg mL^−1, 2 h, TSB, 37 °C
In short: (§3)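 Mid-log bacteria exposed to test compound in TSB for 2 h at 37 °C, with untreated samples as controls. Cells pelleted at 3000 rpm for 15 min, washed four times in PBS, resuspended in deionized water. A drop placed on carbon-coated Cu grids, excess blotted off, dried about 1 h. Imaged by TEM at 60 kV.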

MRSA [12] = assay: Bacterial membrane depolarization assay, DiSC3; type: cell-based, Staphylococcus aureus; conditions: 1 × MIC, 2 × MIC and 4 × MIC; concentration-dependent; repeated three times with duplicates
E. coli [13] = assay: Transmission electron microscopy; type: cell-based; conditions: 12 μg mL^−1, 2 h, TSB, 37 °C
In short: as §3

E. coli [14] = assay: Bacterial membrane depolarization assay, DiSC3; type: cell-based; conditions: 1 × MIC, 2 × MIC and 4 × MIC; concentration-dependent; repeated three times with duplicates
MRSA [15] = assay: Fluorescence microscopy; type: cell-based, Staphylococcus aureus; conditions: 12 μg mL^−1, 2 h, 37 °C
In short: as §1

Compound: CCCCCCCCCCCC(=O)NCCCC[C@H](NC(=O)c1cc(NC(=O)CN(C[C@H](CCCCN)NC(=O)[C@@H](N)CCCCN)S(=O)(=O)c2ccccc2)cc(NC(=O)CN(C[C@H](CCCCN)NC(=O)[C@@H](N)CCCCN)S(=O)(=O)c2ccccc2)c1)C(N)=O [Compound 1]
- MIC, Gram-negative, E. coli (E. coli (ATCC 25922)): 3 to 6 µg/mL
- MIC, Gram-negative, P. aeruginosa [1]: 6 to 12.5 µg/mL
- MIC, Gram-positive, MRSA [2]: 3 to 6 µg/mL
- MIC, Gram-positive, MRSE [3]: 3 to 6 µg/mL

Compound: CCCCCCCCCCCCCCCC(=O)NCCCC[C@H](NC(=O)c1cc(NC(=O)CN(C[C@H](CCCCN)NC(=O)[C@@H](N)CCCCN)S(=O)(=O)c2ccccc2)cc(NC(=O)CN(C[C@H](CCCCN)NC(=O)[C@@H](N)CCCCN)S(=O)(=O)c2ccccc2)c1)C(N)=O [Compound 2]
- MIC, Gram-negative, E. coli (E. coli (ATCC 25922)): 6 to 12.5 µg/mL
- MIC, Gram-positive, MRSA [2]: 6 to 12.5 µg/mL

Compound: CCCCCCCCCCCC(=O)NCCCC[C@H](NC(=O)c1cc(NC(=O)CN(C[C@H](CCCCN)NC(=O)[C@@H](N)CCCCN)S(=O)(=O)c2ccc(Cl)cc2)cc(NC(=O)CN(C[C@H](CCCCN)NC(=O)[C@@H](N)CCCCN)S(=O)(=O)c2ccc(Cl)cc2)c1)C(N)=O [Compound 17]
- Membrane integrity of E. coli by DAPI/PI fluorescence (E. coli [4]): compromised
- Inhibition of biofilm formation of E. coli (E. coli [5]): around 40%
- HPLC retention time (RT), estimate of amphiphilicity [6]: 19.70 min
- Time to complete killing of E. coli (E. coli [7]): ≤ 6 h
- Time to complete killing of MRSA (MRSA [8]; 2 × MIC): ≤ 6 h
- Time to eradicate MRSA (MRSA [8]; 8 × MIC): roughly 2 h
- Inhibition of biofilm formation of MRSA (MRSA [9]): ~50%
- MIC, Gram-negative, E. coli (E. coli (ATCC 25922)): 3 to 6 µg/mL
- Permeabilization of E. coli outer membrane (NPN uptake) (E. coli [10]): more than 50%
- MRSA cell membrane morphology by TEM (MRSA [11]): membranes have been damaged
- Membrane depolarization of MRSA, DiSC3(5) fluorescence (MRSA [12]): dramatic enhancement of fluorescence intensity
- E. coli cell membrane morphology by TEM (E. coli [13]): membranes have been damaged
- Membrane depolarization of E. coli, DiSC3(5) fluorescence (E. coli [14]): dramatic enhancement of fluorescence intensity
- Membrane integrity of MRSA by DAPI/PI fluorescence (MRSA [15]): compromised
- MIC, Gram-negative, P. aeruginosa [1]: 3 to 6 µg/mL
- MIC, Gram-positive, MRSA [2]: 3 to 6 µg/mL
- MIC, Gram-positive, MRSE [3]: 3 to 6 µg/mL

Compound: O=C(O)c1cn(C2CC2)c2cc(N3CCNCC3)c(F)cc2c1=O [Ciprofloxacin, reference compound]
- MIC (E. coli (ATCC 25922); Escherichia coli, ATCC25922, 18 h, read-out: MIC, Gram-negative, E. coli): 0.75 to 1.5 µg/mL (≈ 2.26 to 4.53 µM)
- MIC ([1]; Pseudomonas aeruginosa, ATCC27853, 18 h, read-out: MIC, Gram-negative, P. aeruginosa): 1.5 to 3 µg/mL (≈ 4.53 to 9.05 µM)
- MIC ([2]; Staphylococcus aureus, ATCC33591|MRSA, 18 h, read-out: MIC, Gram-positive, MRSA): 0.75 to 1.5 µg/mL (≈ 2.26 to 4.53 µM)
- MIC ([3]; Staphylococcus epidermidis, MRSE, 18 h, read-out: MIC, Gram-positive, MRSE): 0.75 to 1.5 µg/mL (≈ 2.26 to 4.53 µM)

Reference: PMC8903075 (Biomaterials science, 2021)
